According to ChEMBL document CHEMBL4390676, “Discovery of Bisubstrate Inhibitors for Protein N-Terminal Methyltransferase 1” (J Med Chem, 2019):
The source made the active and inactive calls. No cut-off for these calls is given here. Residues, ends and D or L forms follow the SMILES beside them. *: point of attachment. X1 = Nc1ncnc2c1ncn2[C@@H]1O[C@H](CN(CCCN2CCC[C@H]2C(=O)*)CC[C@H](N)C(=O)O)[C@@H](O)[C@H]1O

Tests used:
[1] = target: T1, N-terminal Xaa-Pro-Lys N-methyltransferase 1 (Homo sapiens, UniProt Q9BV86); assay: Inhibition of recombinant human full-length His6-tagged NTMT1 (1 to 222 residues) expressed in Escherichia coli BL21-CodonPlus(DE3)-RIL competent cells using peptide substrate in presence of SAM by fluorescence assay
T1 sequence (Q9BV86 whole entry): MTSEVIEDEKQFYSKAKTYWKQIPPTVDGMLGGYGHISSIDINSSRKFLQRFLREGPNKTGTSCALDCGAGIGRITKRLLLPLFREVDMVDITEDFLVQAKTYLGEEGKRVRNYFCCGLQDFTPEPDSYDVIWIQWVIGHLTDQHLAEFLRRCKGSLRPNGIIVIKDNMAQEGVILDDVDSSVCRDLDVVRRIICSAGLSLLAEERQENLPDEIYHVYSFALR
How it was run: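 SAHH-coupled fluorescence assay that tracks SAH formation by NTMT1. SAM and peptide substrate GPKRIA are each at their Km values. IC50 is taken from dose–response curves, n = 3.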

[2] = target: Protein arginine N-methyltransferase 1 (Rattus norvegicus, UniProt Q63009); assay: Inhibition of rat His6-tagged PRMT1 expressed in Escherichia coli BL21(DE3) using H4-21 peptide as substrate preincubated for 10 mins in presence of SAM followed by substrate addition by fluorescence assay
Protein arginine N-methyltransferase 1, sequence (Q63009 whole entry, the tested form may be a part): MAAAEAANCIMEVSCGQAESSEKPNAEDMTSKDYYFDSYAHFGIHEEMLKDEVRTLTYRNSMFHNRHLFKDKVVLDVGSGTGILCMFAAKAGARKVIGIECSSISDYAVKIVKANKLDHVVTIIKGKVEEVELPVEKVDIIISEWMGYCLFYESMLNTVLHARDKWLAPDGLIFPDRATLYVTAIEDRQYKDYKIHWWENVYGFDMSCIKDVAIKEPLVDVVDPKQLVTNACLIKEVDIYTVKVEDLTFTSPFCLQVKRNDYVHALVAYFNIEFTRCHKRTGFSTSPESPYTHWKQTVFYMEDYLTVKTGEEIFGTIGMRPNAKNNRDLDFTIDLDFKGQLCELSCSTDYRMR

[3] = target: T2, N-terminal Xaa-Pro-Lys N-methyltransferase 1 (Homo sapiens) (UniProt Q9BV86); assay: (§1) Inhibition of recombinant human full-length His6-tagged NTMT1 (1 to 222 residues) expressed in Escherichia coli BL21-CodonPlus(DE3)-RIL competent cells assessed as reduction in GPKRIA di-methylation at 100 nM preincubated for 10 mins in presence of SAM followed by GPKRIA addition and measured after 20 mins by MALDI TOF-MS analysis
T2 sequence (whole entry): T1 sequence (Q9BV86 whole entry)
How it was run: (§2)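 Orthogonal MALDI-MS assay that directly follows α-N-amine methylation of substrate peptide GPKRIA by NTMT1 over 20 min. Methylated peptide products were monitored by mass spectrometry.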

[4] = target: T2, N-terminal Xaa-Pro-Lys N-methyltransferase 1 (Homo sapiens); assay: Bi-substrate inhibition of recombinant human full-length His6-tagged NTMT1 (1 to 222 residues) expressed in Escherichia coli BL21-CodonPlus(DE3)-RIL competent cells using varying levels of GPKRIA as substrate preincubated for 10 mins in presence of varying levels of SAM followed by substrate addition by fluorescence assay
How it was run: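 Kinetic mechanism study in the SAHH-coupled fluorescence assay. IC50 curves were run at varying SAM with fixed GPKRIA, and at varying GPKRIA with fixed SAM. IC50 values were plotted against SAM or peptide concentration by linear regression.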

[5] = target: T3, Histone-lysine N-methyltransferase EHMT2 (Homo sapiens) (UniProt Q96KQ7); assay: Inhibition of human His-tagged G9a (913 to 1193 residues) expressed in Escherichia coli BL21-CodonPlus(DE3)-RIL assessed as enzyme residual activity at 100 uM using H3-21 peptide as substrate preincubated for 10 mins in presence of SAM followed by substrate addition by fluorescence assay relative to control
T3 sequence (whole entry): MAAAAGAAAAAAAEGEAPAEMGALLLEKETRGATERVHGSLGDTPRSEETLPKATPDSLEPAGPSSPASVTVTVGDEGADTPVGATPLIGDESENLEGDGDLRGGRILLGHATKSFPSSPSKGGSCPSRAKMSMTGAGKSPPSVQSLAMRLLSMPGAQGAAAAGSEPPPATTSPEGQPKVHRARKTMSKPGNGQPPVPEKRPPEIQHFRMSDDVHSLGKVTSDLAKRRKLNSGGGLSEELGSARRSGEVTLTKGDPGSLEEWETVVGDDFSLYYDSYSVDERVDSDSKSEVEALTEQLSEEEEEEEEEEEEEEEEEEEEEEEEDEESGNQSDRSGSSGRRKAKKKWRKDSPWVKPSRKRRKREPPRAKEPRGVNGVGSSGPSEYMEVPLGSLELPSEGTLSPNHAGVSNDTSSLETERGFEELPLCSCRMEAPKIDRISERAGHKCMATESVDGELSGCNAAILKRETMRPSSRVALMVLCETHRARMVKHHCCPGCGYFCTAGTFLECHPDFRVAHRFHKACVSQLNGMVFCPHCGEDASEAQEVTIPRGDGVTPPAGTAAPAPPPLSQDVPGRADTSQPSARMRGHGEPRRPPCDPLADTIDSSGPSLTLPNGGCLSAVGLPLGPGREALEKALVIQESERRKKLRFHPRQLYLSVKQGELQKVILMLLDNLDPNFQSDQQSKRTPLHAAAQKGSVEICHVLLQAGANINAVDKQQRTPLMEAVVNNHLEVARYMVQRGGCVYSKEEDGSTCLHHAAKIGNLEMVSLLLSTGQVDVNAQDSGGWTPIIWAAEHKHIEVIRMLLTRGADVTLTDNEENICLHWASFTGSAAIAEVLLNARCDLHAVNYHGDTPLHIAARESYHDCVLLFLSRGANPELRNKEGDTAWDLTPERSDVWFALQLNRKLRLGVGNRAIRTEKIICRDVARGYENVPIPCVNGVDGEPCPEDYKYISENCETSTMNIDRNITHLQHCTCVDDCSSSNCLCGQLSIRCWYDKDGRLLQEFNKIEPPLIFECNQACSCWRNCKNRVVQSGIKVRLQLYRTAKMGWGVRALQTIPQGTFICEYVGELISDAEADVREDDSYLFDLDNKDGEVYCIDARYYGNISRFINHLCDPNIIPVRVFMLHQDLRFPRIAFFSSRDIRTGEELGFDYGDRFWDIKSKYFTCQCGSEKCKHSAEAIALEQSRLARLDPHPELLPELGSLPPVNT
How it was run: (§3)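 Selectivity panel with inhibitor at 3.3, 10, 33 or 100 μM. Enzyme activity is given as percent of control, mean of duplicate experiments (n = 2).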

[6] = target: T2, N-terminal Xaa-Pro-Lys N-methyltransferase 1 (Homo sapiens); assay: Inhibition of recombinant human full-length His6-tagged NTMT1 (1 to 222 residues) expressed in Escherichia coli BL21-CodonPlus(DE3)-RIL competent cells assessed as residual enzyme activity at 10 uM using GPKRIA as substrate preincubated for 10 mins in presence of SAM followed by substrate addition by fluorescence assay relative to control
How it was run: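 NTMT1 residual activity […] with SAM and GPKRIA at Km. Values are means of triplicate experiments (n = 3).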

[7] = target: T4, Histone-lysine N-methyltransferase SETD7 (Homo sapiens) (UniProt Q8WTS6); assay: Inhibition of human His-tagged SETD7 (1 to 366 residues) expressed in Escherichia coli assessed as enzyme residual activity at 3.3 uM using H3-21 peptide as substrate preincubated for 10 mins in presence of SAM followed by substrate addition by fluorescence assay relative to control; how it was run: as §3
T4 sequence (whole entry): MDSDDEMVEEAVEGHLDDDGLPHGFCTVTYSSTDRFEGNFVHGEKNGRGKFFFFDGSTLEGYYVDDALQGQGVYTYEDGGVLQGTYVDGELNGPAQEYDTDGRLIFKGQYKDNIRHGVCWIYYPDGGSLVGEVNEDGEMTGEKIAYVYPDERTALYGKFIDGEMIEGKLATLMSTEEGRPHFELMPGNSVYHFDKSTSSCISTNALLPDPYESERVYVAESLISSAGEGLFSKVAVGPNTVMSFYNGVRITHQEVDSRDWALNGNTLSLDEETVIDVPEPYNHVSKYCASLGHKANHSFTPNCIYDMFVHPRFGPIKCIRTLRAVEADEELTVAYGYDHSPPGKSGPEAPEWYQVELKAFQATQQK

[8] = target: T2, N-terminal Xaa-Pro-Lys N-methyltransferase 1 (Homo sapiens); assay: as §1, with “trimethylation” for “di-methylation”; how it was run: as §2
[9] = target: T4, Histone-lysine N-methyltransferase SETD7 (Homo sapiens); assay: Inhibition of human His-tagged SETD7 (1 to 366 residues) expressed in Escherichia coli assessed as enzyme residual activity at 10 uM using H3-21 peptide as substrate preincubated for 10 mins in presence of SAM followed by substrate addition by fluorescence assay relative to control; how it was run: as §3
[10] = target: T4, Histone-lysine N-methyltransferase SETD7 (Homo sapiens); assay: Inhibition of human His-tagged SETD7 (1 to 366 residues) expressed in Escherichia coli assessed as enzyme residual activity at 33 uM using H3-21 peptide as substrate preincubated for 10 mins in presence of SAM followed by substrate addition by fluorescence assay relative to control; how it was run: as §3
[11] = Inhibition of Trypanosoma brucei N-terminal His6-tagged PRMT7 expressed in Escherichia coli BL21-CodonPlus(DE3)-RIL using H4-21 peptide as substrate preincubated for 10 mins in presence of SAM followed by substrate addition by fluorescence assay
[12] = target: Protein arginine N-methyltransferase 1 (Rattus norvegicus) (UniProt Q63009); assay: Inhibition of rat His6-tagged PRMT1 expressed in Escherichia coli BL21(DE3) assessed as enzyme residual activity at 3.3 uM using H4-21 peptide as substrate preincubated for 10 mins in presence of SAM followed by substrate addition by fluorescence assay relative to control; how it was run: as §3
Protein arginine N-methyltransferase 1 (Rattus norvegicus), sequence (Q63009 whole entry, looked up, the tested form may be a part): as the sequence (Q63009 whole entry, the tested form may be a part) above

[13] = target: T2, N-terminal Xaa-Pro-Lys N-methyltransferase 1 (Homo sapiens); assay: Inhibition of recombinant human full-length His6-tagged NTMT1 (1 to 222 residues) expressed in Escherichia coli BL21-CodonPlus(DE3)-RIL competent cells at 10 uM using GPKRIA as substrate preincubated for 10 mins in presence of SAM followed by substrate addition by fluorescence assay

N=C(N)NCCC[C@H](NC(=O)[C@H](CCCNC(=N)N)NC(=O)[C@H](CCCNC(=N)N)NC(=O)[C@@H]1CCCN1C(=O)CNCCCN(CC[C@H](N)C(=O)O)C[C@H]1O[C@@H](n2cnc3c(N)ncnc32)[C@H](O)[C@@H]1O)C(=O)N[C@@H](CO)C(N)=O
IC50 [1]: 0.94 µM

CC[C@H](C)[C@H](NC(=O)[C@H](CCCNC(=N)N)NC(=O)[C@H](CCCCN)NC(=O)[C@@H]1CCCN1C(=O)[C@@H]1CCCN1CCCN(CC[C@H](N)C(=O)O)C[C@H]1O[C@@H](n2cnc3c(N)ncnc32)[C@H](O)[C@@H]1O)C(=O)N[C@@H](C)C(N)=O (X1-PKRIA-NH2)
IC50 [2]: > 33 µM
inhibition [3]: Active
inhibition [4]: Active
Activity [5]: 78%
Activity [6]: 14%
Activity [7]: 94%
inhibition [8]: Active
Activity [9]: 99%
Activity [10]: 97%
IC50 [11]: > 10 µM
Activity [12]: 97%

Nc1ncnc2c1ncn2C1O[C@H](CN(CCCN2CCC[C@H]2C(=O)O)CC[C@H](N)C(=O)O)[C@@H](O)[C@H]1O (single isomer, unassigned)
inhibition [13]: inactive
